Test results: PMC8341375 (RSC Chemical Biology, 2021)
Each block holds one molecule with its values, some of them ahead of it.

Key:
[1] = molecular target: T1, aromatase (CYP19) (Homo sapiens, UniProt P11511); assay: CYP19/MFC aromatase inhibition assay; format: biochemical; details: for Fractional activity at saturation / Hill slope: dose-response fit, 7.5 nM P450, 25 μM MFC; for Hill slope: AR19 fixed to 1
T1 sequence (P11511 1-503): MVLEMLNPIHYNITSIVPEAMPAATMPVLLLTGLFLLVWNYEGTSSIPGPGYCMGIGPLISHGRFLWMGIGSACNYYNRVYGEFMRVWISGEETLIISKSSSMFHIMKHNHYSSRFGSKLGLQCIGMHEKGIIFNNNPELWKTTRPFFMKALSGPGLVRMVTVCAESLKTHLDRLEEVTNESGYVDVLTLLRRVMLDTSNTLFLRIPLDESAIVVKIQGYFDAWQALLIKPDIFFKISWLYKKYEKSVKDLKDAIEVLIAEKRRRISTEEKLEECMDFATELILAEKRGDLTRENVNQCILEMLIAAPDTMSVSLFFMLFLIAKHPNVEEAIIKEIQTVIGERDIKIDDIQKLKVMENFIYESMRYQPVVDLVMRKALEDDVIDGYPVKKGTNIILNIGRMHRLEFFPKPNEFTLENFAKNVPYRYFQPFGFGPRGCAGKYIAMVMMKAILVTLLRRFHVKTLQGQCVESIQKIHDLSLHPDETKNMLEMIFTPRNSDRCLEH

[2] = test system: recombinant CYP19; assay: Soret shifts by absorption spectroscopy; format: binding; details: titration of up to 100 μM, 2 μM ASD
In short: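 Purified recombinant CYP19 (from codon-optimized CYP19A1 cDNA in pCW) at 2–3 μM in 100 mM potassium phosphate, pH 7.4. Test compound titrated (6–36 μM, then 100 μM) with ACN kept ≤3%, with or without 2 μM androstenedione. UV-Vis absorption scans after 10 min at 25 °C. Adducts were dithionite-reduced and exposed to CO in some runs.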

[3] = molecular target: T1, aromatase (CYP19); details: noncompetitive AI; cited from earlier work
[4] = molecular target: T2, CYP19 (Homo sapiens, UniProt P11511); assay: AR11 and AR13 steady-state kinetics assay; format: biochemical; details: nonlinear regression, no inhibitor
T2 sequence (P11511 1-503): T1 sequence (P11511 1-503)

[5] = substrate: COc1ccc2c(C(F)(F)F)cc(=O)oc2c1; assay: AR11 and AR13 steady-state kinetics assay; format: biochemical; details: other: nonlinear regression, no inhibitor; pH 7.4; 37.0 °C

Molecule: COc1ccc2c(C(F)(F)F)cc(=O)oc2c1 [MFC, 7-methoxy-4-(trifluoromethyl)coumarin]
substrate Vmax [4]: 0.731 pmol HFC min^−1 pmol^−1 P450

B1: CYP19 (Homo sapiens) (protein)
chain: T1 sequence (P11511 1-503)
Km [5]: 28.48 µM

Further lines, with some results ahead:

IC50 ([1]; IC50, 7.5 nM P450, 25 μM MFC, 4-parameter logistic model (AR19: 3-parameter, Hill 1), ± SEM): 30.9 ± 3.1 µM
Fractional activity at saturation [1]: 0.02 ± 0.02
Hill slope [1]: 2.27 ± 0.41
Hill slope ([1]; listed as endoxifen): 2
Molecule: CC/C(=C(\c1ccc(O)cc1)c1ccc(OCCNC)cc1)c1ccccc1 [Endoxifen, endoxifen]
Soret peak shift from 395 nm in the CYP19 ASD-bound state [2]: did not induce a Soret peak shift
Ki [3]: 4 µM

Fractional activity at saturation [1]: 0.03 ± 0.01
Hill slope [1]: 1.12 ± 0.07
Molecule: CC(=O)N1CCN(c2ccc(OCC3COC(Cn4ccnc4)(c4ccc(Cl)cc4Cl)O3)cc2)CC1 (stereo not shown) [Ketoconazole, ketoconazole]
